{"data": "Measured values from different studies", "STK32A": "Serine/threonine-protein kinase 32A (STK32A, Homo sapiens, UniProt Q8WU08)", "STK17B": "Serine/threonine-protein kinase 17B (STK17B, Homo sapiens, UniProt O94768)", "RPS6KB2": "Ribosomal protein S6 kinase beta-2 (RPS6KB2, Homo sapiens, UniProt Q9UBS0)", "ache": "Acetylcholinesterase (ache, Electrophorus electricus, UniProt O42275)", "MAP3K21": "Mitogen-activated protein kinase kinase kinase 21 (MAP3K21, Homo sapiens, UniProt Q5TCX8)", "note": "Lines come from different studies, so protocols differ."}
{"Compound": "COC(=O)C(C)Oc1ccc2c(C)cc(=O)oc2c1 (stereo not drawn)", "target": "Aldehyde dehydrogenase 1A1 (ALDH1A1, Homo sapiens, UniProt P00352, N121S)", "assay": "enzyme activity, inhibitor, absorbance", "setting": "10 µM", "endpoint": "remaining activity", "value": "82.8%"}
{"Compound": "Cn1c2c(Cl)c(Cl)ccc2c2cc[nH]c(=O)c21", "target": "STK32A", "assay": "thermal stability, DSF", "setting": "10 µM", "endpoint": "ΔTm", "value": "-0.4 °C"}
{"Compound": "NS(=O)(=O)c1ccc(CNc2ccnc(Nc3cccc(CN4CCOCC4)c3)n2)cc1", "target": "STK17B", "assay": "enzyme activity, inhibitor, radiometric", "setting": "1 µM", "endpoint": "remaining activity", "value": "96%"}
{"Compound": "CC(C)(O)[C@H]1CC[C@H](Nc2ccc3ncc(-c4cccc(C(F)(F)F)c4)n3n2)CC1", "target": "RPS6KB2", "assay": "enzyme activity, inhibitor", "setting": "1 µM", "endpoint": "remaining activity", "value": "82.3%"}
{"Compound": "COc1cc2c(cc1OC)C(=O)N(CCc1c[nH]c3ccccc13)C2", "target": "ache", "assay": "enzyme activity, inhibitor", "setting": "1 µM", "endpoint": "inhibition", "value": "-4.59%"}
{"Compound": "N#CC1c2c([nH]c3c(Cl)c(Cl)ccc23)C(=O)NC12CCCCC2 (racemic)", "target": "STK32A", "assay": "thermal stability, DSF", "setting": "10 µM", "endpoint": "ΔTm", "value": "0.1 °C"}
{"Compound": "Brc1cnc(Nc2cccc(CN3CCOCC3)c2)nc1NCCc1c[nH]cn1", "target": "STK17B", "assay": "enzyme activity, inhibitor, radiometric", "setting": "1 µM", "endpoint": "remaining activity", "value": "4%"}
{"Compound": "COc1cc2c(cc1OC)C(=O)N(CC1CCN(Cc3cccc(C#N)c3)CC1)C2", "target": "ache", "assay": "enzyme activity, inhibitor", "setting": "1 µM", "endpoint": "inhibition", "value": "4.99%"}
{"Compound": "O[C@@H]1[C@H](O)CO[C@H]1n1cnc2c(NCc3cccc(Cl)c3)ncnc21", "target": "Adenosine receptor A1 (ADORA1, Homo sapiens, UniProt P30542)", "assay": "ligand displacement, radioligand", "setting": "10 µM, cell membranes", "endpoint": "inhibition", "value": "35%"}
{"Compound": "COc1cc2c(cc1OC)C(=O)N(Cc1ccccn1)C2", "target": "ache", "assay": "enzyme activity, inhibitor", "setting": "1 µM", "endpoint": "inhibition", "value": "4.59%"}
{"Compound": "O=C(NCCCNc1nc(Nc2cccc(NC(=O)N3CCCC3)c2)ncc1C1CC1)C1CCC1", "target": "STK17B", "assay": "enzyme activity, inhibitor, radiometric", "setting": "1 µM", "endpoint": "remaining activity", "value": "3%"}
{"Compound": "Cn1c2c(c3ccc(Cl)c(Cl)c31)C(C#N)C1(CCCC1)NC2=O (stereo not drawn)", "target": "STK32A", "assay": "thermal stability, DSF", "setting": "10 µM", "endpoint": "ΔTm", "value": "-0.2 °C"}
{"Compound": "CC(C)(C)c1nc2c(s1)c1nc(N)ncc1c1ccc(NS(=O)(=O)c3c(F)cccc3F)c(F)c12", "target": "MAP3K21", "assay": "enzyme activity, inhibitor, radiometric", "setting": "1 µM", "endpoint": "remaining activity", "value": "90%"}
{"Compound": "CCc1cc(-c2noc(-c3cc(OC)nc(C4CCCC4)c3)n2)cc(C)c1OC[C@@H](O)CO", "target": "Sphingosine 1-phosphate receptor 1 (S1PR1, Homo sapiens, UniProt P21453)", "assay": "calcium signal, agonist, fluorescence", "system": "HUVEC", "endpoint": "Emax", "value": "37%"}
{"Compound": "COc1cc2c(cc1OC)C(=O)N(Cc1ccc(-c3cccs3)nc1)C2", "target": "ache", "assay": "enzyme activity, inhibitor", "setting": "1 µM", "endpoint": "inhibition", "value": "-4.2%"}
{"Compound": "Cc1ccc(C(=O)NCc2ccsc2)cc1C#Cc1cn(C(C)C)c2ncnc(N)c12", "target": "MAP3K21", "assay": "enzyme activity, inhibitor", "setting": "1 µM", "endpoint": "activity vs control", "value": "81%"}
{"Compound": "O=C(NCCCNc1nc(Nc2cccc(NC(=O)N3CCCC3)c2)ncc1I)c1cccs1", "target": "STK17B", "assay": "enzyme activity, inhibitor, radiometric", "setting": "1 µM", "endpoint": "remaining activity", "value": "4%"}
{"Compound": "CCCOc1ccc(OC)c(F)c1C(=O)c1ccc(C(=O)N[C@@H]2CNC[C@H]2NC(=O)c2ccc3[nH]ncc3c2)cc1", "target": "RAC-gamma serine/threonine-protein kinase (AKT3, Homo sapiens, UniProt Q9Y243)", "assay": "enzyme activity, inhibitor", "setting": "0.1 µM", "endpoint": "remaining activity", "value": "88%"}
{"Compound": "COc1ccc2[nH]cc(CCN3Cc4cc(OC)c(OC)cc4C3=O)c2c1", "target": "ache", "assay": "enzyme activity, inhibitor", "setting": "1 µM", "endpoint": "inhibition", "value": "3.28%"}
{"Compound": "NS(=O)(=O)c1ccc(CNc2nc(Nc3cccc(NC(=O)N4CCCC4)c3)ncc2C2CC2)cc1", "target": "STK17B", "assay": "enzyme activity, inhibitor, radiometric", "setting": "1 µM", "endpoint": "remaining activity", "value": "77%"}
{"Compound": "COc1cc2c(cc1OC)C(=O)N(CC1CCN(Cc3ccsc3)CC1)C2", "target": "ache", "assay": "enzyme activity, inhibitor", "setting": "1 µM", "endpoint": "inhibition", "value": "13.9%"}
{"Compound": "NS(=O)(=O)c1ccc(CNc2nc(Nc3cccc(CN4CCOCC4)c3)ncc2C2CC2)cc1", "target": "STK17B", "assay": "enzyme activity, inhibitor, radiometric", "setting": "1 µM", "endpoint": "remaining activity", "value": "84%"}
{"Compound": "CC/C=C\\C/C=C\\C/C=C\\C/C=C\\C/C=C\\C/C=C\\CCC(=O)O", "target": "Polyunsaturated fatty acid lipoxygenase ALOX15 (ALOX15, Homo sapiens, UniProt P16050)", "assay": "enzyme activity, substrate, absorbance", "endpoint": "Km", "value": "6.7 µM"}
{"Compound": "CN1CCc2cc(Nc3ncc(C4CC4)c(NCCCNC(=O)C4CCC4)n3)ccc2C1", "target": "STK17B", "assay": "enzyme activity, inhibitor, radiometric", "setting": "1 µM", "endpoint": "remaining activity", "value": "4%"}
{"Compound": "CC(C)(C)c1nc(-c2cccc(NS(=O)(=O)c3c(F)cccc3F)c2F)c(-c2ccnc(N)n2)s1", "target": "RPS6KB2", "assay": "enzyme activity, inhibitor, radiometric", "setting": "1 µM", "endpoint": "remaining activity", "value": "98%"}
{"Compound": "COc1cc2c(cc1OC)C(=O)N(Cc1cccnc1)C2", "target": "ache", "assay": "enzyme activity, inhibitor", "setting": "1 µM", "endpoint": "inhibition", "value": "0.13%"}
{"Compound": "NS(=O)(=O)c1ccc(CNc2ccnc(Nc3cccc(NC(=O)N4CCCC4)c3)n2)cc1", "target": "STK17B", "assay": "enzyme activity, inhibitor, radiometric", "setting": "1 µM", "endpoint": "remaining activity", "value": "96%"}
